Published values collected from several papers.
Each line is one published result; the experiments were not run side by side.
Effect on: cell growth or viability

| Structure (SMILES) | cell line | assay | conditions | quantity | value |
| --- | --- | --- | --- | --- | --- |
| CC1(C)CCC(CN2CCN(c3ccc(C(=O)NS(=O)(=O)c4ccc(NCC5CCOCC5)c([N+](=O)[O-])c4)c(Oc4cnc5[nH]ccc5c4)c3)CC2)=C(c2ccc(Cl)cc2)C1 | Toledo | ATP luminescence | 48 h | IC50 | 71 nM |
| COc1cc2c3c(n(CCCNCCO)c(=O)c2cc1OC)-c1nc2c(cc1C3=O)OCO2 | Kasumi 1 | MTS | 72 h | IC50 | 530 nM |
| C=C(F)C(=O)N1CCN(c2nc(OC[C@@H]3CCCN3C)nc3c2CCN(c2cccc4cccc(Cl)c24)C3)C[C@@H]1CC#N | SW480 | ATP luminescence | 3D culture | IC50 | > 1000 nM |
| O=C(NO)c1ccc(CNc2nc3cccc(-c4ccc5c(c4)OCO5)n3n2)cc1 | A498 | SRB |  | GI50 | 510 nM |
| CC1(CN)CCN(c2cnc3c(Sc4ccncc4Cl)n[nH]c3n2)CC1 | HGC-27 | CCK-8 | 96 h | IC50 | 4830 nM |
| Cc1cccc(-c2[nH]c(CNc3ccccc3F)nc2-c2ccc3ncnn3c2)n1 | MM1.S | XTT |  | IC50 | ~1500 nM |
| Cc1noc2c1-c1ccccc1C(c1ccc(Cl)cc1)=N[C@H]2CC(N)=O | Kasumi 1 | ATP luminescence | 72 h | IC50 | 263 nM |
| C=CC(=O)N1CCN(c2nc(=O)n(-c3c(C)ccnc3C(C)C)c3nc(-c4c(O)cccc4F)c(F)cc23)[C@@H](C)C1 | SW480 | ATP luminescence |  | IC50 | > 10000 nM |
| Nc1cccc2c1C(=O)N(C1CCC(=O)NC1=O)C2=O (stereo not drawn) | MM1.S | XTT |  | IC50 | ~300 nM |
| CC(C)c1ccccc1[C@@H]1CCCN1C1CC2(CCN(c3ccc(C(=O)NS(=O)(=O)c4ccc(NC[C@H]5CC[C@](C)(O)CC5)c([N+](=O)[O-])c4)c(Oc4cnc5[nH]ccc5c4)c3)CC2)C1 | Toledo | ATP luminescence | 48 h | IC50 | 4.6 nM |
| COc1cc2c3c(n(CCCNC(C)C)c(=O)c2cc1OC)-c1nc2c(cc1C3=O)OCO2 | Kasumi 1 | MTS | 72 h | IC50 | 432 nM |
| C=CC(=O)NC1CCN(c2ncc3ncnc(Nc4ccc(Oc5ccc6c(c5)ncn6C)c(C)c4)c3n2)CC1 | GP2d |  |  | EC50 | 12300 nM |
